Reference: ChEMBL document CHEMBL3098022, “Multifunctional cholinesterase and amyloid Beta fibrillization modulators. Synthesis and biological investigation” (ACS Med Chem Lett, 2013)
Active and inactive are the calls of the source. No cut-off for these calls is given here.

Tests used:
Acetylcholinesterase [1] = molecular target: T1, Acetylcholinesterase (Homo sapiens, UniProt P22303); assay: Inhibition of human acetylcholine esterase
Cholinesterase = Cholinesterase (Homo sapiens, UniProt P06276); assay: Inhibition of human butyrylcholine esterase
Homo sapiens = species on record: Homo sapiens; assay: Selectivity ratio of Ki for human acetylcholine esterase to Ki for human butyrylcholine esterase
[2] = molecular target: T2, Amyloid-beta precursor protein (Homo sapiens, UniProt P05067); assay: Inhibition of amyloid beta (1 to 42) aggregation (unknown origin) at 5 uM by ThT-based fluorescence assay
Acetylcholinesterase [3] = molecular target: T1, Acetylcholinesterase; assay: Inhibition of human acetylcholine esterase-induced amyloid beta (1 to 40) aggregation at 100 uM by ThT-based fluorescence assay
[4] = molecular target: T2, Amyloid-beta precursor protein; assay: Inhibition of amyloid beta (1 to 42) aggregation (unknown origin) after 24 hrs by ThT-based fluorescence assay
Acetylcholinesterase [5] = molecular target: T1, Acetylcholinesterase; assay: Inhibition of human acetylcholine esterase-induced amyloid beta (1 to 40) aggregation by ThT-based fluorescence assay
[6] = molecular target: T2, Amyloid-beta precursor protein; assay: Inhibition of amyloid beta (1 to 42) oligomerization (unknown origin) assessed as stable smaller oligomer formation at 500 uM after 24 hrs by capillary electrophoresis method
[7] = molecular target: T2, Amyloid-beta precursor protein; assay: Inhibition of amyloid beta (1 to 42) oligomerization (unknown origin) assessed as oligomer stabilization at 200 uM measured immediately by capillary electrophoresis method
[8] = molecular target: T2, Amyloid-beta precursor protein; assay: Inhibition of amyloid beta (1 to 42) oligomerization (unknown origin) assessed as depletion of higher molecular weight oligomers after 6 hrs to 2 days by capillary electrophoresis method
[9] = molecular target: T2, Amyloid-beta precursor protein; assay: Inhibition of amyloid beta (1 to 42) oligomerization (unknown origin) assessed as amorphous aggregates formation at 50 to 500 uM by transmission electron microscopy
How it was run: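 Aβ1-42 samples were imaged by transmission electron microscopy with 50 µM test compound added, n = 2.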

[10] = molecular target: T2, Amyloid-beta precursor protein; assay: Inhibition of amyloid beta (1 to 42) oligomerization (unknown origin) assessed as depletion of higher molecular weight oligomers formation at 200 to 500 uM by capillary electrophoresis method; settings: TDE = time-dependent effect
[11] = molecular target: T2, Amyloid-beta precursor protein; assay: Inhibition of amyloid beta (1 to 42) oligomerization (unknown origin) assessed as inhibition of toxic aggregate formation at 500 uM after 24 hrs by capillary electrophoresis method
[12] = molecular target: T2, Amyloid-beta precursor protein; assay: Inhibition of amyloid beta (1 to 42) oligomerization (unknown origin) assessed as oligomer stabilization at 200 uM after 6 hrs by capillary electrophoresis method
[13] = molecular target: T2, Amyloid-beta precursor protein; assay: Inhibition of amyloid beta (1 to 42) oligomerization (unknown origin) assessed as oligomer stabilization at 200 uM after 2 days by capillary electrophoresis method
[14] = molecular target: T2, Amyloid-beta precursor protein; assay: Inhibition of amyloid beta (1 to 42) oligomerization (unknown origin) assessed as disaggregation of toxic oligomers and precipitation at 200 to 500 uM by transmission electron microscopy relative to control

T1 sequence (P22303 whole entry): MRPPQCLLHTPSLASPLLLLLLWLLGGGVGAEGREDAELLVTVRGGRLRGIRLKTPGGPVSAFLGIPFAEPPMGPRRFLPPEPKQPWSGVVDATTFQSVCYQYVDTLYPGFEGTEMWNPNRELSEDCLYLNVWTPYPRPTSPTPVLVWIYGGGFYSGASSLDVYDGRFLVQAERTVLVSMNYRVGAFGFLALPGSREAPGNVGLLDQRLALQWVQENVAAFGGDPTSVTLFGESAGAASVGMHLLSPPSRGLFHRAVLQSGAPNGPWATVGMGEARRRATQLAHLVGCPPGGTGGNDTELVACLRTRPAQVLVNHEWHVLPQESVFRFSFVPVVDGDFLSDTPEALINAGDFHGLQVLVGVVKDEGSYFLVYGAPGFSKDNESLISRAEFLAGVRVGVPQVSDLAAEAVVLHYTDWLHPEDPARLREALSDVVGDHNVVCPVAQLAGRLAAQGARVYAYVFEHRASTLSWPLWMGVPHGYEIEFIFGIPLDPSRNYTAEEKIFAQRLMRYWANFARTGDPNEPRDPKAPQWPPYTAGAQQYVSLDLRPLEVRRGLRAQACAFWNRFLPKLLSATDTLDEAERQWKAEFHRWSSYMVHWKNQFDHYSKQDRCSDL
T2 sequence (P05067 whole entry): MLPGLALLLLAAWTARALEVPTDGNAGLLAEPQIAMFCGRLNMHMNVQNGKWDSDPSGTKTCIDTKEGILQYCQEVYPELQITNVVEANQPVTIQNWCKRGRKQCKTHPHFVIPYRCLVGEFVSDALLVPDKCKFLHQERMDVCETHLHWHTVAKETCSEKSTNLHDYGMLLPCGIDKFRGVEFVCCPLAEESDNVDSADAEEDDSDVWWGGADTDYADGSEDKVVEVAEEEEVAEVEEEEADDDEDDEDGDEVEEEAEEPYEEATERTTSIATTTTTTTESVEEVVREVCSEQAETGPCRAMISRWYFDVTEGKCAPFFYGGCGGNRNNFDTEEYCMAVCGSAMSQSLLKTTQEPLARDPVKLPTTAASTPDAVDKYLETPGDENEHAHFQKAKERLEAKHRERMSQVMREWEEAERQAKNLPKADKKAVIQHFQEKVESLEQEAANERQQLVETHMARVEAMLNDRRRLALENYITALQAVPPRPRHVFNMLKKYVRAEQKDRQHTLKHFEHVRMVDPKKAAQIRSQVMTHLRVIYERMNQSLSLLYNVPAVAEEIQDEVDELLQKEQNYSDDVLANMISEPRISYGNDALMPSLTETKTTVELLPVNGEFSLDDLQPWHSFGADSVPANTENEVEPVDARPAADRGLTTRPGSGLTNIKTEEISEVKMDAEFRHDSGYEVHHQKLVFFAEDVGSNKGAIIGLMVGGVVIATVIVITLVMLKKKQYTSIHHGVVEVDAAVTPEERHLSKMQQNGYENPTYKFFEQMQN
Cholinesterase, sequence (P06276 whole entry): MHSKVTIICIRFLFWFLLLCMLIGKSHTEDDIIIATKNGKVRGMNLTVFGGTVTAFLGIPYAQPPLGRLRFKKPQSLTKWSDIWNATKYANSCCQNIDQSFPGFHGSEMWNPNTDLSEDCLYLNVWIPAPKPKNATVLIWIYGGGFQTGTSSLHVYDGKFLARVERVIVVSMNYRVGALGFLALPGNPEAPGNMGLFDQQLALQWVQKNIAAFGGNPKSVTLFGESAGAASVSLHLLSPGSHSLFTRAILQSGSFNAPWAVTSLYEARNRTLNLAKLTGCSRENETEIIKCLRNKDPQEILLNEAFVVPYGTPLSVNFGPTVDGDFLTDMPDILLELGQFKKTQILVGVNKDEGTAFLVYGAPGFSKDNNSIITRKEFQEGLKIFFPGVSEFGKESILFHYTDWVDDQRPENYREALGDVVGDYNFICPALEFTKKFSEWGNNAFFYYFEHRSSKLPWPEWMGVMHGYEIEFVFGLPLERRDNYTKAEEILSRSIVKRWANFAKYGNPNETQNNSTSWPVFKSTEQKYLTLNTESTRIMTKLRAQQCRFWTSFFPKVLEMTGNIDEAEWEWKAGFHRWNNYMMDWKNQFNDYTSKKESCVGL

Structure (SMILES)	Ki (Acetylcholinesterase [1])	Ki (Cholinesterase)	Ratio Ki (Homo sapiens)	inhibition [2]	inhibition (Acetylcholinesterase [3])	also measured
Nc1cccc2c(NCCCCCCCCNc3c4c(nc5ccccc35)CCCC4)c3c(nc12)CCCC3	0.23 nM	8.26 nM	0.028			
c1ccc2c(NCCCCCCCNc3c4c(nc5ccccc35)CCCC4)c3c(nc2c1)CCCC3				8.4%		
CN(CCCCNc1c2c(nc3c(NC(=O)CNC(=O)CC[C@H](NC(=O)CNC(=O)OCc4ccccc4)C(=O)N[C@@H](Cc4ccccc4)C(=O)OCc4ccccc4)cccc13)CCCC2)CCCNc1c2c(nc3ccccc13)CCCC2	1.48 nM	21.3 nM	0.07		42%	IC50 [4]: 51000 nM; IC50 (Acetylcholinesterase [5]): 113000 nM
O=[N+]([O-])c1cccc2c(NCCCCCCCCNc3c4c(nc5ccccc35)CCCC4)c3c(nc12)CCCC3	0.78 nM	0.06 nM	13			
CN(CCCCNc1c2c(nc3ccccc13)CCCC2)CCCNc1c2c(nc3c(NC(=O)CNC(=O)CC[C@H](NC(=O)CNC(=O)OCc4ccccc4)C(=O)N[C@@H](Cc4ccccc4)C(=O)OCc4ccccc4)cccc13)CCCC2	5.02 nM	61.8 nM	0.081		42%	
O=C(CC[C@H](NC(=O)CNC(=O)OCc1ccccc1)C(=O)N[C@@H](Cc1ccccc1)C(=O)OCc1ccccc1)NCC(=O)Nc1cccc2c(NCCCCCCCCNc3c4c(nc5ccccc35)CCCC4)c3c(nc12)CCCC3	1.92 nM	40.9 nM	0.038	81%	26%	inhibition [6]: Active; inhibition [7]: 82.5%; inhibition [8]: Dose-dependent effect; inhibition [9]: Active; inhibition [10]: tde; inhibition [11]: Active; inhibition [12]: 87.2%; inhibition [13]: Active; inhibition [14]: Active
